# An excerpt weighted towards active compounds, which were near 3.7% of everything screened.
# HCV core dimer = inhibitors of HCV core protein dimerization, primary screen, biochemical, TR-FRET, high-throughput. TR-FRET GST/Flag-core106 dimerization, 1536-well. inhibition, % at 5 µM. 300,000 tested, 0.33% active. AID 1899, 2009;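 active = inhibition above the mean of all tested compounds plus 3 SD, set per screening campaign, cut at about 45% in these data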
#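 test system = GST/Flag-tagged HCV core106 proteins | probe or stimulus = Eu donor and XL665 acceptor anti-tag antibodies | times = compound-protein-antibody incubation 4 h at 22.5 °C | signal = TR-FRET, excitation 340 nm, emission 617 and 671 nm | measure = percent inhibition of core106 dimerization signal | controls = wells lacking GST-core106 and wells with excess unlabelled core106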
# rCAG binder = binders of r(CAG) RNA repeats, primary screen, biochemical, fluorescence; 370,000 tested, 1.3% active; r(CAG) RNA repeat, TO-PRO-1 dye displacement fluorescence; AID 651821, 2012; inhibition, % at 3 µM;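 active = inhibition above the plate cutoff, the mean of all test compounds on that plate plus 3 SD, cut at about 35% in these data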;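 also: 0% = DMSO alone and 100% = 100 µM mitoxantrone as full dye displacement; higher means more dye released from RNA so lower well fluorescence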
# HCV NS3 hel inh = inhibitors of HCV NS3 helicase, primary screen, biochemical, Cy5 molecular beacon fluorescence; Hepatitis C virus NS3 helicase; AID 1800, 2009; 290,000 tested, 0.56% active; inhibition, % at 10.9 µM; NS3 helicase DNA unwinding;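 active = inhibition above the mean of all tested compounds plus 3 SD, set per campaign, cut at about 35% in these data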;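 also: 0% = DMSO wells and 100% = thioflavine S control wells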
#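 assay system = NS3 helicase fragment of HCV | buffer or medium = MOPS pH 6.5, MgCl2, DTT, Tween20, BSA | timing = 60 min unwinding reaction at 25 °C after ATP addition | signal = Cy5 beacon fluorescence read at start and 1 h | read-out basis = % inhibition of unwinding | control set = low DMSO, high thioflavine S at 110 µM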
# TAAR1 agonist = human TAAR1 agonists, primary screen, Fluo-8 calcium fluorescence, CHO RD-HGA16 cells; vehicle wells 0%, saturating PEA agonist 100%; activation, % at 3 µM; 360,000 tested, 0.99% active; AID 624467, 2012;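 active = activation above the mean activation of all test compounds in the run plus 3 SD, cut at about 38% in these data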
# Target sequence (Q96RJ0 whole entry, looked up): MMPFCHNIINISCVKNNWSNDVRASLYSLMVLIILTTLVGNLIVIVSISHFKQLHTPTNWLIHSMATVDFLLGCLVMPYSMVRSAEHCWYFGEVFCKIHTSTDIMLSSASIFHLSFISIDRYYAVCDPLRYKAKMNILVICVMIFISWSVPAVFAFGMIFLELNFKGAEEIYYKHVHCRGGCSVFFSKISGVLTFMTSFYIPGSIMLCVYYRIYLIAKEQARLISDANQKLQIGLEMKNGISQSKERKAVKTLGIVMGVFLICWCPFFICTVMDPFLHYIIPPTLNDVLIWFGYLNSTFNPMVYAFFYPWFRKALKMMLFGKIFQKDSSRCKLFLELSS
#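 Test system: RD-HGA16 (CHO) cells co-expressing Gα16 and hTAAR1 | Doses: Single dose, 3 µM | Schedule: 17-24 h seeding, 75 min 37 °C dye, 30 min RT | Evaluation: % activation from peak over basal fluorescence ratio, DMSO-to-PEA scaled | Technique: Kinetic Fluo-8 calcium fluorescence | Benchmarks: Low control DMSO, high control PEA (EC100)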
# TAAR1 antag = human TAAR1 antagonists, primary screen, Fluo-8 calcium fluorescence, CHO RD-HGA16 cells | inhibition, % at 3 µM | antagonist | Trace amine-associated receptor 1 (Homo sapiens), Q96RJ0 | 360,000 tested, 1.5% active;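 active = inhibition above a per-plate cutoff, the mean inhibition of test compounds on that plate plus 3 SD, cut at about 49% in these data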;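 also: 0% = DMSO plus EC80 beta-PEA response and 100% = DMSO alone without agonist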
#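 Material: CHO RD-HGA16 cells bearing hTAAR1; compound dosing: one-point dosing, 3 µM nominal final; schedule: dye loading 75 min at 37 °C, then 30 min room temperature; measured by: calcium fluorescence with Fluo-8; control set: vehicle and agonist controls; replication: n of 1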
# * hit, by the source's call; . = no result given.
SMILES,HCV core dimer,rCAG binder,HCV NS3 hel inh,TAAR1 agonist,TAAR1 antag
O=C(Nc1ccc(Cl)cc1)Nc1ccccc1C(=O)N1CCCC1,.,3,.,.,.
Cc1c(C(=O)NCc2ccc3c(c2)OCO3)sc2nc(-c3ccccc3)cn12,12,4,11,1,19
COc1ccc(CNC(=O)c2sc(=O)n(Cc3ccc(-c4ccccc4)cc3)c2C)cc1OC,.,11,.,5,65*
CCOC(=O)C1C(=O)C=C(c2ccc(C)cc2)CC1c1ccccc1 (stereo not drawn),9,-4,7,-1,22
COc1cccc(CN2C(=O)NC3(CCCCCC3)C2=O)c1,-1,4,-3,5,-4
Cc1c(NC(=O)COC(=O)c2cc(-c3ccc(-c4ccccc4)cc3)nc3ccccc23)c(=O)n(-c2ccccc2)n1C,49*,7,1,1,19
Cc1nn(-c2ccccc2)c(C)c1NC(=O)COC(=O)c1ccc(Cl)c(S(N)(=O)=O)c1,2,7,.,13,53*
Cc1ccc(CNc2nc(NCc3ccccc3)nc3ccsc23)c(C)c1,.,2,.,37,54*
O=C(Cn1nc(-c2ccccc2)ccc1=O)NCCc1cccc(F)c1,.,1,.,.,.
O=C(NCc1ccco1)c1cccc2c1C(=O)c1ccc(N3CCCC3)cc1S2(=O)=O,.,-30,.,23,53*
O=C(NCc1ccccc1)C(c1ccc(C(F)(F)F)cc1)n1c(=O)c(-c2ccco2)nc2ccccc21 (stereo not drawn),.,36*,.,-1,-25
COc1ccccc1CNC(=O)N1CCC(c2nc3ccc(Cl)cc3[nH]2)CC1,.,3,.,.,.
COCCNC(=O)C(c1cccs1)N(CCc1ccccc1)C(=O)Cn1nnc2ccccc21 (stereo not drawn),0,1,-10,40*,5
O=C(NCc1ccc(Cl)cc1)c1ccc(-n2cccn2)nc1,0,-2,-6,41*,8
COc1ccc(CN2C(=O)COc3ccccc3C2c2nnnn2C2CCCCC2)cc1 (stereo not drawn),.,13,.,.,.
CC1(C(=O)NCc2cccc3ccccc23)CCN1C(=O)Cc1ccc(-c2ccccc2)cc1 (stereo not drawn),.,6,.,4,49*
CCOC(=O)c1cccc(NC(=O)CN(C)S(=O)(=O)c2ccc(F)cc2)c1,.,-1,.,.,.
COc1ccc(N=Nc2ccc(O)c3ncccc23)cc1,-1,6,12,10,46
COc1ccc(CN(C)C(=O)c2cc(-c3ccccc3)nc3ccc(C)cc23)c(OC)c1OC,3,-6,-13,4,63*
O=C(CSc1nnc(-c2ccccc2)n1-c1ccc(Cl)cc1)c1ccccc1Br,.,15,.,.,.
C=CCc1cccc2cc(C(=O)N(CC)CC)c(=O)oc12,-4,-3,8,2,106*
O=C(COC(=O)c1ccc2c(c1)C(=O)N(Cc1ccncc1)C2=O)Nc1ccccc1[N+](=O)[O-],54*,13,24,7,6
CN1C[C@]2(C=C3CCCCC3n3c(=O)n(-c4ccccc4)c(=O)n32)N(C(=O)OCc2ccccc2)C1=NC(=O)c1ccccc1 (stereo partly drawn),.,4,.,.,.
O=C1C2C3CCCC3=C3CCCC3C2C(=O)N1c1ccc(Cl)cc1 (stereo not drawn),52*,-3,9,1,-8
COc1ccccc1N(C)S(=O)(=O)c1ccc(C(=O)NCC2CCCCC2)cc1,.,2,.,12,53*
SMILES,HCV core dimer,rCAG binder,HCV NS3 hel inh,TAAR1 agonist,TAAR1 antag
CC(C)(C)c1ccc(S(=O)(=O)N2CCC(C(=O)NCc3cccs3)CC2)cc1,.,3,.,.,.
O=C1CCc2cc(S(=O)(=O)N3CCN(Cc4cccc5c4OCO5)CC3)ccc2N1,.,5,.,.,.
Cc1ccc2c(c1C)-c1c(ccc(C)c1C)C(=O)C2=O,.,3,.,2,62*
O=C(N/N=C/C=C\c1ccccc1[N+](=O)[O-])c1cc(-c2ccc3ccccc3c2)n[nH]1,.,25,1,2,53*
Cc1ccc(S(=O)(=O)N2CC3(O)CN(C(=O)OC(C)C)N(C(=O)OC(C)C)CC3(OC(=O)NCc3ccccc3)C2)cc1 (stereo not drawn),.,2,.,9,60*
CC(=O)CC[C@@H]1CC[C@]2(CCCN(C(=O)c3ccno3)C2)O1,.,6,.,.,.
CCOC(=O)c1sc2nc3c(SCC(=O)O)cc(C(=O)c4ccccc4O)cn3c(=O)c2c1C,-302,13,23,0,-19
Cc1ccc(-n2c(Cc3cccs3)nnc2SCC(=O)Nc2ccc(OCc3ccccc3)cc2)cc1,.,7,.,.,.
CCO[C@@H]1OC(C(=O)N2CCN(Cc3ccccc3)CC2)=C[C@H](c2ccc(Br)cc2)[C@H]1CCCO,-7,0,-15,13,49*
CC(=O)Nc1cccc(-c2cc(NC(C)=O)c3ncc(-c4ccc(F)cc4)n3c2)c1,.,6,.,7,44
O=C(OC12CCCN(C1)/C(=C/c1cccnc1)C2)c1ccccc1 (stereo not drawn),.,2,.,.,.
COc1ccccc1/C=N/NC(=O)C1=NNC(c2ccccc2)(c2ccccc2)C1,54*,.,6,.,.
COc1ccc(Br)cc1C1CC(=O)N2CN(C)CSC2=C1C#N (stereo not drawn),-1,17,35,46*,-9
CC(=O)c1cc(-c2ccc3[nH]ccc3c2)c(=O)n2c1CCC2,.,4,.,.,.
N#CC1=C(N)NC(SCC(=O)c2ccc(Br)cc2)=C(C#N)C12CCCCC2,5,10,-5,16,66*
CC(=O)c1cccc(NC(=O)c2ccc(N(C)S(=O)(=O)c3ccc(C)cc3)cc2)c1,10,-3,15,7,55*
CCOC(=O)[C@]12CCCCC/C=C\1N(CCc1ccc(Cl)cc1)C(=O)[C@H]2CC(=O)NCc1ccccc1,.,5,.,.,.
COC(=O)[C@]12C[C@H](CC(=O)NCc3cccc(C(F)(F)F)c3)C(=O)N(Cc3ccccc3)C1=C[C@H](C(C)C)O[C@@H]2C1CC1,.,1,.,-1,-20
O=S1(=O)c2ccc(Br)cc2OC[C@H](Cc2ccccc2)N1Cc1cn(CCC2OCCO2)nn1,.,3,.,.,.
CCOC(=O)c1nn(-c2ccccc2C)c2nc(-c3ccc(Cl)cc3)c(C#N)c(=O)n12,56*,2,2,8,-5
Cc1ccc(/C=C2\SC(=S)N(NS(=O)(=O)c3ccc(C)cc3)C2=O)cc1,12,8,29,-1,26
Cc1ccc(S(=O)(=O)Nc2c(C)nc3nc(C)[nH]n3c2=O)cc1,-3,3,-12,2,-16
COc1ccc(NC(=O)c2ccc(COc3ccccc3Br)o2)cc1OC,2,1,-10,4,80*

# Screening data as filed in PubChem BioAssay.
